ChEMBL document CHEMBL1268932, “Discovery and SAR of a series of 4,6-diamino-1,3,5-triazin-2-ol as novel non-nucleoside reverse transcriptase inhibitors of HIV-1” (Bioorg Med Chem Lett, 2010)

Columns and labels:
[1] = test system: Human immunodeficiency virus 1; assay: Antiviral activity against wild type HIV1 assessed as inhibition of virus-induced cytopathic effect by cell based assay; type: functional, organism-based
Method in brief: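 Cell-based cytoprotection assay. The endpoint is EC50, the concentration giving 50% inhibition of the virus-induced cytopathic effect. Virus and cells were either HIV-1RF in CEM-SS cells or HIV-1IIIB in MT-4 cells.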

[2] = target: Human immunodeficiency virus type 1 reverse transcriptase (Human immunodeficiency virus 1, UniProt Q72547); assay: Inhibition of wild type HIV1 reverse transcriptase
[3] = test system: Human immunodeficiency virus 1; assay: Antiviral activity against wild type HIV1 NL4-3 infected in human CEM-SS cells assessed as inhibition of virus-induced cytopathic effect; type: functional, organism-based; conditions: Human immunodeficiency virus 1, NL4-3, CEM-SS
[4] = Half life in rat at 2 mg/kg, iv; type: ADME, organism-based; design: dose 2 mg/kg, route intravenous; conditions: in vivo
Method in brief: (§1)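 Rats dosed orally at 4 mg/kg and intravenously at 2 mg/kg. Plasma parameters were Cmax and AUC, plus t1/2, Vdss and clearance after the IV dose. Apparent oral bioavailability was derived from both routes.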

[5] = target: Human immunodeficiency virus type 1 reverse transcriptase (Human immunodeficiency virus 1, UniProt Q72547, Y188L); assay: Inhibition of HIV1 reverse transcriptase Y188L mutant
[6] = target: Human immunodeficiency virus type 1 reverse transcriptase (Human immunodeficiency virus 1, UniProt Q72547, L100I); assay: Inhibition of HIV1 reverse transcriptase L100I mutant
[7] = Clearance in rat at 4 mg/kg, po or 2 mg/kg, iv; type: ADME, organism-based; conditions: in vivo; method in brief: as §1
[8] = test system: Human immunodeficiency virus 1; assay: Antiviral activity against HIV1 NL4-3 containing reverse transcriptase K103N mutation infected in human CEM-SS cells assessed as inhibition of virus-induced cytopathic effect; type: functional, organism-based; conditions: Human immunodeficiency virus 1, NL4-3, CEM-SS
[9] = AUC in rat at 4 mg/kg, po or 2 mg/kg, iv; type: ADME, organism-based; conditions: plasma; method in brief: as §1
[10] = target: Human immunodeficiency virus type 1 reverse transcriptase (Human immunodeficiency virus 1, UniProt Q72547, V106A); assay: Inhibition of HIV1 reverse transcriptase V106A mutant
[11] = Oral bioavailability in rat at 4 mg/kg, po; type: ADME, organism-based; conditions: in vivo; method in brief: as §1
[12] = Volume of distribution at steady state in rat at 4 mg/kg, po or 2 mg/kg, iv; type: ADME, organism-based; conditions: in vivo, read-out: Vdss; method in brief: as §1
[13] = Cmax in rat at 4 mg/kg, po; type: ADME, organism-based; design: dose 4 mg/kg, route oral; conditions: in vivo; method in brief: as §1
[14] = Toxicity in human CEM-SS cells; type: cell-based; conditions: read-out: TC50 (the source's name)
[15] = test system: Human immunodeficiency virus 1; assay: Antiviral activity against HIV1 NL4-3 containing reverse transcriptase Y181C mutation infected in human CEM-SS cells assessed as inhibition of virus-induced cytopathic effect; type: functional, organism-based; conditions: Human immunodeficiency virus 1, NL4-3, CEM-SS

Row | SMILES | EC50 [1] | IC50 [2] | further results
1 | Cc1cccc(-c2ccccc2)c1Oc1nc(N)nc(NCc2ccc3occc3c2)n1 | > 50 µM | > 100 µM | –
2 | CN(Cc1ccc2occc2c1)c1nc(O)nc(Nc2c(F)cc(F)cc2-c2ccccc2)n1 | 0.01 µM | 0.07 µM | –
3 | CC(C)(Nc1nc(O)nc(Nc2c(F)cccc2-c2ccccc2)n1)c1ccc2c(c1)OCO2 | – | > 100 µM | –
4 | Cc1cccc(-c2ccccc2)c1Nc1nc(O)nc(N(C)Cc2ccc3c(c2)CCO3)n1 | 0.003 µM | 0.055 µM | EC50 [3]: 0.006 µM; half-life [4]: 1.4 h; IC50 [5]: 9.5 µM; IC50 [6]: 0.07 µM; clearance [7]: 4.5 mL/min/kg; EC50 [8]: > 1 µM; AUC [9]: 15.6 µM·h; IC50 [10]: 36.7 µM; bioavailability [11]: 44%; Vd [12]: 0.32 L/kg; Cmax [13]: 6.1 µM; CC50 [14]: > 1 µM; EC50 [15]: 0.2 µM
5 | Cc1cccc(-c2ccccc2)c1Nc1nc(O)nc(OCc2ccc3occc3c2)n1 | 4 µM | 23.6 µM | –
6 | Oc1nc(NCc2ccc3cc[nH]c3c2)nc(Nc2cccc(Br)c2)n1 | > 10 µM | 40 µM | –
7 | CN(Cc1ccc2occc2c1)c1nc(O)nc(Nc2c(F)cccc2-c2ccccc2)n1 | 0.005 µM | 0.008 µM | EC50 [3]: 0.006 µM; half-life [4]: 1.45 h; IC50 [5]: 6.1 µM; IC50 [6]: 0.047 µM; clearance [7]: 5.17 mL/min/kg; EC50 [8]: > 1 µM; AUC [9]: 12.5 µM·h; IC50 [10]: 9.1 µM; bioavailability [11]: 38%; Vd [12]: 0.35 L/kg; Cmax [13]: 3.8 µM; CC50 [14]: > 1 µM; EC50 [15]: 0.1 µM
8 | Oc1nc(NCc2ccc3cc[nH]c3c2)nc(Nc2ccccc2-c2ccccc2)n1 | 7.2 µM | 3.5 µM | –
9 | Cc1cccc(-c2ccccc2)c1Nc1nc(O)nc(NCc2ccc3occc3c2)n1 | 0.2 µM | 0.07 µM | –
10 | CCN(Cc1ccc2occc2c1)c1nc(O)nc(Nc2c(F)cccc2-c2ccccc2)n1 | – | > 100 µM | –
11 | Cc1cccc(-c2ccccc2)c1Nc1nc(O)nc(NCc2ccc3cc[nH]c3c2)n1 | 0.9 µM | 0.5 µM | –
12 | CN(Cc1ccc2occc2c1)c1nc(O)nc(Nc2ccccc2N2CCOCC2)n1 | – | 4.1 µM | –
13 | Cc1cccc(-c2ccccc2)c1Nc1nc(O)nc(NCc2ccc3c(ccn3S(C)(=O)=O)c2)n1 | > 10 µM | > 100 µM | –
14 | Oc1nc(NCc2ccc3cc[nH]c3c2)nc(Nc2cccc(Oc3ccccc3)c2)n1 | > 10 µM | > 100 µM | –
15 | Cc1ccnc2c1NC(=O)c1cccnc1N2C1CC1 [NEVIRAPINE] | – | – | EC50 [3]: 0.2 µM; EC50 [8]: > 1 µM; CC50 [14]: > 1 µM; EC50 [15]: > 1 µM
16 | Cc1cccc(-c2ccccc2)c1Nc1nc(O)nc(N(C)Cc2ccc3occc3c2)n1 | 0.12 µM | 0.083 µM | –
17 | Cc1cccc(-c2ccccc2)c1Nc1nc(O)nc(NCc2ccc3c(c2)OCCCO3)n1 | 2.8 µM | 4.4 µM | –
18 | Cc1cccc(-c2ccoc2)c1Nc1nc(O)nc(N(C)Cc2ccc3occc3c2)n1 | 0.007 µM | 0.08 µM | –
19 | Cc1cccc(-c2ccccc2)c1Nc1nc(O)nc(N(C)Cc2ccc3c(c2)OCO3)n1 | 0.13 µM | 0.09 µM | –
20 | Oc1nc(NCc2ccc3occc3c2)nc(Nc2c(F)cccc2-c2ccccc2)n1 | 0.4 µM | 0.09 µM | –
21 | Cc1cccc(-c2ccccc2)c1N(C)c1nc(O)nc(NCc2ccc3occc3c2)n1 | 1.5 µM | 5.1 µM | –
22 | Fc1cccc(-c2ccccc2)c1Nc1nc(Cl)nc(NCc2ccc3occc3c2)n1 | – | > 100 µM | –
23 | COc1nc(NCc2ccc3occc3c2)nc(Nc2c(C)cccc2-c2ccccc2)n1 | 3 µM | 2.57 µM | –
24 | Cc1cccc(-c2ccccc2)c1Oc1nc(O)nc(NCc2ccc3occc3c2)n1 | 12.6 µM | 9.7 µM | –
25 | O=C1Nc2ccc(Cl)cc2[C@@](C#CC2CC2)(C(F)(F)F)O1 [EFAVIRENZ] | – | – | EC50 [8]: > 1 µM; CC50 [14]: > 1 µM; EC50 [15]: 0.005 µM
